Measured values taken from PMC5522708 (Archives of biochemistry and biophysics, 2016).

Legend:
renalase = experiment: HPLC substrate analysis of reduced NR and NMN isomers with renalase; assay type: biochemical; conditions: ~12.5 µM renalase, 10 min, HPLC of borohydride-reduced mixtures, pH 7.5
Method in brief: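 Each mixture was split: one half received renalase, the other served as the no-enzyme and stability control. After 10 min, enzyme was removed by 10 kDa ultrafiltration. Filtrates ran on isocratic C18 HPLC (same buffer) with detection at 260/370 nm, corrected for dilution.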

human renalase = human renalase (Homo sapiens, UniProt Q5VYX0); assay type: biochemical, H. sapiens; conditions: for inhibition of 6DHNAD oxidation (reductive half reaction): 173 µM 6DHNAD, anaerobic
[1] = target: specific enzymes that have β-NADH as substrate; conditions: competitive; cited from earlier work
HsRen (human renalase) = conditions: cited from earlier work; for binding constants of the products: earlier work, no reference given
[2] = system: E.coli malate dehydrogenase; conditions: competitive; cited from earlier work
[3] = target: HsRen (renalase from H. sapiens) (Homo sapiens, UniProt Q5VYX0); experiment: Reductive half-reaction of HsRen; assay type: biochemical; conditions: anaerobic, 25 °C; for increase in kred/Kd on addition of ADP: ADP 4–5 mM
Method in brief: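 Anaerobic stopped-flow was run at 25 °C in 20 mM HEPES, pH 7.5, with glucose/glucose oxidase O2 scavenging. HsRen was 6–11 µM post-mix, and flavin reduction was read at 458 nm. DHNR runs included 2 mM octyl-β-glucoside.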

Chain of human renalase (Q5VYX0 18-342): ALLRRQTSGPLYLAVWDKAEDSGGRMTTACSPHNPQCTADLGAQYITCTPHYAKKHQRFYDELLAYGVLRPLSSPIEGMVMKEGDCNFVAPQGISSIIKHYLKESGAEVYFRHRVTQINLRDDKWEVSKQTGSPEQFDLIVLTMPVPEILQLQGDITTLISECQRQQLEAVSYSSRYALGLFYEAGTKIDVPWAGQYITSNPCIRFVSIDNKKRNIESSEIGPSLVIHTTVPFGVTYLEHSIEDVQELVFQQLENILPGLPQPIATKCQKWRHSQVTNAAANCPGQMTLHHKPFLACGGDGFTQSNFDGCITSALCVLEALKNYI
Chain of HsRen (renalase from H. sapiens) (Q5VYX0 18-342): as above

SMILES: NC(=O)C1=CC=CN([C@@H]2O[C@H](COP(=O)(O)O)[C@@H](O)[C@H]2O)C1 [2DHNMN, 2-dihydronicotinamide mononucleotide]
- consumed by renalase (substrate) (renalase): consumed

SMILES: NC(=O)C1=CC=CN([C@@H]2O[C@H](CO)[C@@H](O)[C@H]2O)C1 [2DHNR]
- consumed by renalase (substrate) (renalase): consumed

SMILES: NC(=O)C1=CN([C@@H]2O[C@H](COP(=O)(O)O)[C@@H](O)[C@H]2O)C=CC1 [4DHNMN, 4-dihydronicotinamide mononucleotide]
- difference in the Kd for 4DHNMN compared to 4DHNR (human renalase; HsRen): six-fold
- inhibition of 6DHNAD oxidation (reductive half reaction) (human renalase; HsRen): inhibitory

SMILES: NC(=O)C1=CN([C@@H]2O[C@H](CO)[C@@H](O)[C@H]2O)C=CC1 [4DHNR, 4-dihydronicotinamide riboside]
- inhibition of 6DHNAD oxidation (reductive half reaction) (human renalase; HsRen): inhibitory

SMILES: NC(=O)C1=CN([C@@H]2O[C@H](COP(=O)(O)OP(=O)(O)OC[C@H]3O[C@@H](n4cnc5c(N)ncnc54)[C@H](O)[C@@H]3O)[C@@H](O)[C@H]2O)CC=C1 [6DHNAD, 6-dihydronicotinamide adenine dinucleotide]
- Ki values [1]: sub-micromolar range
- Kd (HsRen (human renalase); read-out: measured dissociation constant for the substrate): 0.173 mM
- Ki [2]: 34 nM

SMILES: NC(=O)C1=CN(C2OC(COP(=O)(O)O)C(O)C2O)CC=C1 (centres unmarked) [6DHNMN, 6-dihyronicotinamide mononucleotide]
- consumed by renalase (substrate) (renalase): consumed
- effect of AMP counterpart ligand on kred/Kd ([3]; pH 7.5): no measurable difference

SMILES: NC(=O)C1=CN([C@@H]2O[C@H](CO)[C@@H](O)[C@H]2O)CC=C1 [6DHNR, 6-dihydornicotinamide riboside]
- consumed by renalase (substrate) (renalase): consumed
- increase in kred/Kd on addition of ADP ([3]; pH 7.5): 7 fold
- increase in kred/Kd on addition of ADP ([3]; pH 7.5, listed as 6-dihydronicotinamide riboside): seven

SMILES: Nc1ncnc2c1ncn2[C@@H]1O[C@H](COP(=O)(O)OP(=O)(O)O)[C@@H](O)[C@H]1O [ADP, adenosine diphosphate]
- Kd (human renalase): 15 mM

SMILES: Nc1ncnc2c1ncn2[C@@H]1O[C@H](COP(=O)(O)O)[C@@H](O)[C@H]1O [AMP, adenosine monophosphate]
- inhibition of 6DHNAD oxidation (reductive half reaction) (human renalase; HsRen): did not show measureable inhibition

SMILES: NC(=O)c1ccc[n+]([C@@H]2O[C@H](COP(=O)([O-])O)[C@@H](O)[C@H]2O)c1 [NMN^+, nicotinamide mononucleotide]
- inhibition of 6DHNAD oxidation (reductive half reaction) (human renalase; HsRen): did not yield any substrate inhibition

SMILES: NC(=O)c1ccc[n+]([C@@H]2O[C@H](CO)[C@@H](O)[C@H]2O)c1 [NR^+, nicotinamide riboside]
- IC50 (human renalase): > 7.3 mM
- inhibition of 6DHNAD oxidation (reductive half reaction) (human renalase; HsRen): did not yield any substrate inhibition

SMILES: CNC(=O)c1cccnc1 [methyl nicotinamide]
- inhibition of 6DHNAD oxidation (reductive half reaction) (human renalase; HsRen): did not show measureable inhibition

SMILES: NC(=O)c1cccnc1 [nicotinamide]
- IC50 (human renalase): > 68 mM
- inhibition of 6DHNAD oxidation (reductive half reaction) (human renalase; HsRen): did not show measureable inhibition

SMILES: NC(=O)c1ccc[n+]([C@@H]2O[C@H](COP(=O)([O-])OP(=O)(O)OC[C@H]3O[C@@H](n4cnc5c(N)ncnc54)[C@H](OP(=O)(O)O)[C@@H]3O)[C@@H](O)[C@H]2O)c1 [β-NADP^+, oxidized nicotinamide adenine dinucleotide phosphate]
- binding constants of the products (HsRen (human renalase)): low millimolar

SMILES: NC(=O)c1ccc[n+]([C@@H]2O[C@H](COP(=O)([O-])OP(=O)(O)OC[C@H]3O[C@@H](n4cnc5c(N)ncnc54)[C@H](O)[C@@H]3O)[C@@H](O)[C@H]2O)c1 [β-NAD^+, oxidized nicotinamide adenine dinucleotide]
- binding constants of the products (HsRen (human renalase)): low millimolar
